Compounds with a hit are over-represented: about 8.7% of the library has one in this group of screens.
Ecoli tolC: blocks growth of E. coli BW25113 tolC mutant. OD615. growth inhibition, % at 10 µM (by protocol). 65,000 tested, 2.2% active;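 active means growth inhibition at or above a cutoff equal to the mean over every tested compound plus 3 SD, cut at about 60% in these data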;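 further: growth measured after 20 h incubation at 37 °C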
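Material: E. coli BW25113 ΔtolC::kan, tolC deletion mutant strain. Measure: percent growth inhibition. Schedule: 37 °C, 20 h exposure. Doses: single-point testing at 10 µM. Signal: A615 absorbance measurement. Buffer or medium: kanamycin-containing LB broth (50 µg/mL).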
Ecoli WT expand: E. coli BW25113 growth inhibition, expanded screen; growth inhibition, % at 100 µM; 98,000 tested, 0.15% active; AID 710; OD600 absorbance;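 active means growth inhibition above about 50% at one test dose, limit read from the data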;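 further: growth measured after 20 h incubation at 37 °C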
PTK2B oligo ant: Pyk2 (human) oligomerization antagonism; Q14289; Q293 cells, Pyk2 FERM NanoBiT luminescence; stronger effect = lower value; z-score (the deposit names both 25 µM and 10 µM); 99,000 tested, 0.83% active;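 active means Z-score of -3 or lower, scaled per plate to the spread of control and sample wells; inactive means z-score above -3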;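 further: negative z-score means lost luminescence so less FERM oligomerization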
PostGolgi yeast: growth inhibition of a yeast mutant, post-Golgi transport screen. post-Golgi transport phenotypic cell assay. inhibition, % at 10 µM. 98,000 tested, 0.9% active. AID 739;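 further: yeast cells grown in 1536-well plates; yeast grown about 18 h at 30C before absorbance read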
PostGolgi ctrl: inhibits growth of the yeast control strain | 98,000 tested, 5% active | efflux-deficient yeast background strain, growth absorbance A615, 16 h | inhibition, % at 10 µM
Cav32 inh: human Cav3.2 channel inhibition, primary screen; O95180; Cav3.2-expressing cells, Fluo-4 calcium fluorescence FDSS; stronger effect = lower value; B-score at 10 µM; 100,000 tested, 4% active; AID 449739;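 active means single-dose well whose peak fluorescence ratio is a statistical outlier from its plate by either plate-standardised score or position-corrected B-score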
* = called active by the depositor; x = no result given. Unless noted, no stated cut-off is given here; in the data, active means inhibition above about 30%; inactive means the rest.

SMILES | Ecoli tolC | Ecoli WT expand | PTK2B oligo ant | PostGolgi yeast | PostGolgi ctrl | Cav32 inh
O=C(CSc1ccc(Cl)cc1)Nc1ccccc1N1CCN(C(=O)c2ccccc2)CC1 | x | 2.0 | -1.66 | -1.0 | 22.7 | -0.961
Cc1ccc(NC(=O)c2cccs2)cc1NC(=O)c1ccco1 | 18.6 | 3.0 | -0.15 | -13.3 | 31.7* | 0.724
CCC1CCC2(CC1)NNC(=S)NN2 | x | 18.0 | 0.54 | -25.0 | 11.2 | -3.04
COc1ccc(NC2c3ccccc3C(=O)N2c2ccccn2)cc1Cl (stereo not drawn) | x | -2.0 | x | 7.0 | 47.1* | -1.95
Cc1cc(C)c2cc(CN(CC3CCCO3)S(=O)(=O)c3ccc4c(c3)OCCO4)c(=O)[nH]c2c1 (stereo not drawn) | 66.6* | -4.0 | -2.52 | 12.8 | 8.8 | -2.92
CCCCOCCCNC(=O)COc1ccccc1 | -3.2 | 0.0 | 0.02 | -1.1 | 15.1 | 0.45
S=c1[nH]nc(COc2ccc(Cl)cc2)o1 | 21.5 | 2.0 | 1.4 | 7.2 | 5.3 | -0.00763
CCn1ncc(Br)c1C(=O)Nc1ccc(C(=O)OC(C)C)cc1 | x | 15.0 | 1.18 | -7.4 | 5.0 | -2.22
COc1ccc(S(=O)(=O)Nc2ccc(S(=O)(=O)Nc3nc(C)cc(C)n3)cc2)cc1OC | -6.1 | -13.0 | 0.06 | 4.9 | 31.5* | -0.351
O=C(CSc1nc2ccccc2o1)Nc1cc(C(F)(F)F)ccc1N1CCOCC1 | x | -2.0 | -1.21 | -6.8 | 33.8* | -1.43
CCN(C(=O)Cc1cccs1)c1nnc(-c2cccnc2)s1 | -10.6 | -13.0 | -0.13 | -8.5 | -12.3 | 0.773
Cc1cccc(N2C(N)=C(C#N)C(C#N)(C#N)C2c2ccccc2)c1 (stereo not drawn) | 100.0* | 8.0 | 0.84 | 1.4 | 24.8 | x
COc1ccc(N=c2oc3c(OC)cccc3cc2C(=O)NCc2ccco2)c(OC)c1 | -8.4 | -30.0 | -0.69 | -2.7 | -2.1 | -2.37
COc1ccc(Br)cc1[C@H]1[C@H]2C=CC[C@@H](C)[C@@H]2C(=O)N1Cc1ccccc1 | x | x | x | x | x | 0.309
Clc1ccc(-c2nnc3sc(Cc4cccs4)nn23)c(Cl)c1 | 17.9 | -2.0 | -1.04 | -12.5 | 50.1* | -0.422
O=c1cc2c(nn1Cc1c(Cl)cccc1Cl)-c1ccccc1CC2 | x | -7.0 | -1.18 | 15.5 | 31.8* | -0.741
O=C(Nc1cc(C(F)(F)F)cc(C(F)(F)F)c1)c1ccc(Cn2cc(C(F)(F)F)ccc2=O)cc1 | x | 4.0 | -0.89 | 9.4 | -3.2 | -6.67*
O=C(CSc1nc2ccccc2o1)Nc1ccc(Cl)cc1 | x | 0.0 | 1.67 | -12.8 | 15.9 | 0.271
CC1=C(C)CS(=O)N(c2ccc(S(N)(=O)=O)cc2)C1 (stereo not drawn) | -14.6 | 4.0 | -0.05 | 1.0 | 10.5 | -7.18*
CCc1ccc(OCC(=O)NCCOc2ccccc2)cc1 | x | 1.0 | 0.9 | -6.0 | 5.0 | -4.43*
COc1cc(C2CC(=O)c3cnc(N4CCN(Cc5ccccc5)CC4)nc3C2)cc(OC)c1OC (stereo not drawn) | 42.7 | -2.0 | -1.85 | -4.7 | -0.3 | -3.47
COc1ccc2c(c1)c(CC(=O)Nc1ccc(C)cc1)c(C)n2C(=O)c1ccc(Cl)cc1 | x | -7.0 | -0.75 | -3.3 | 6.7 | -3.92*
NC(N)=N/N=C/c1ccc(OCc2ccccc2Cl)cc1 | x | 99.0* | 0.1 | 10.9 | 36.2* | x
COc1ccc(-c2cc3nc(C)cc(C)n3n2)c(OC)c1 | -19.4 | x | x | x | x | x
CN(c1ccccc1)S(=O)(=O)c1cccc(NC(=O)Cn2cnc3ccccc3c2=O)c1 | x | -4.0 | -1.59 | -1.7 | 13.2 | -7.05*
CN(C)CCNC(=O)Cn1nc(C(F)F)cc1C1CC1 | -6.8 | 3.0 | -0.12 | -3.2 | 31.6* | 0.177

Bioassay records: PubChem, several laboratories
